Assay results published in ChEMBL document CHEMBL2177098, “Synthesis and evaluation of novel ¹⁸F labeled 2-pyridinylbenzoxazole and 2-pyridinylbenzothiazole derivatives as ligands for positron emission tomography (PET) imaging of β-amyloid plaques” (J Med Chem, 2012).
The source made the active and inactive calls. The calls are words filed in the database; no cut-off is given here.

What was measured:
Mus musculus [1] = species on record: Mus musculus; experiment: Binding affinity to amyloid beta plaques in transgenic C57BL6 mouse hippocampus expressing APP Swedish mutant/PSEN1 at 370 KBq/100 ul after 1 hr by autoradiographic analysis; format: tissue-based; conditions: tested as the 18F-labelled form
Procedure, shortened: (§1)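 Paraffin brain sections from 12-month-old Tg mice (C57BL6, APPswe/PSEN1) and age-matched controls, deparaffinized through xylene and graded ethanol, then PBS (0.2 M, pH 7.4) 30 min. Incubated with 18F tracer (370 KBq per 100 μL) 1 h at room temperature, washed in 40% EtOH, rinsed in water, then phosphor plate exposure 2 h. The same sections were afterwards stained with 0.125% thioflavin S in 10% EtOH for 3 min and washed in 40% EtOH.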

Mus musculus [2] = species on record: Mus musculus; experiment: Binding affinity to amyloid beta plaques in transgenic C57BL6 mouse hippocampus expressing APP Swedish mutant/PSEN1 at 370 KBq/100 ul after 1 hr by thioflavinS-staining method; format: tissue-based; conditions: tested as the 18F-labelled form; procedure, shortened: as §1
[3] = Displacement of [125I]-IMPY from amyloid beta (1 to 42) fibrils after 2 hrs by gamma-counting analysis
Procedure, shortened: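 Competition binding with aggregated Aβ1-42 fibrils and [125I]IMPY (60000−100000 cpm/100 μL) in 0.05% BSA (1 mL total); inhibitors 10⁻⁴−10^−8.5 M in ethanol. Incubated 37 °C for 2 h, then GF/B vacuum filtration with PBS (0.02 M, pH 7.4) washes and γ counting. Three repeats; IC50 converted to Ki by Cheng−Prusoff.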

[4] = biological target: Amyloid-beta precursor protein (Homo sapiens) (UniProt P05067); experiment: Binding affinity to amyloid beta plaques in Alzheimer patient brain at 370 KBq/100 ul after 1 hr by autoradiographic analysis; conditions: tested as the 18F-labelled form
Chain of Amyloid-beta precursor protein (Homo sapiens) (P05067 whole entry): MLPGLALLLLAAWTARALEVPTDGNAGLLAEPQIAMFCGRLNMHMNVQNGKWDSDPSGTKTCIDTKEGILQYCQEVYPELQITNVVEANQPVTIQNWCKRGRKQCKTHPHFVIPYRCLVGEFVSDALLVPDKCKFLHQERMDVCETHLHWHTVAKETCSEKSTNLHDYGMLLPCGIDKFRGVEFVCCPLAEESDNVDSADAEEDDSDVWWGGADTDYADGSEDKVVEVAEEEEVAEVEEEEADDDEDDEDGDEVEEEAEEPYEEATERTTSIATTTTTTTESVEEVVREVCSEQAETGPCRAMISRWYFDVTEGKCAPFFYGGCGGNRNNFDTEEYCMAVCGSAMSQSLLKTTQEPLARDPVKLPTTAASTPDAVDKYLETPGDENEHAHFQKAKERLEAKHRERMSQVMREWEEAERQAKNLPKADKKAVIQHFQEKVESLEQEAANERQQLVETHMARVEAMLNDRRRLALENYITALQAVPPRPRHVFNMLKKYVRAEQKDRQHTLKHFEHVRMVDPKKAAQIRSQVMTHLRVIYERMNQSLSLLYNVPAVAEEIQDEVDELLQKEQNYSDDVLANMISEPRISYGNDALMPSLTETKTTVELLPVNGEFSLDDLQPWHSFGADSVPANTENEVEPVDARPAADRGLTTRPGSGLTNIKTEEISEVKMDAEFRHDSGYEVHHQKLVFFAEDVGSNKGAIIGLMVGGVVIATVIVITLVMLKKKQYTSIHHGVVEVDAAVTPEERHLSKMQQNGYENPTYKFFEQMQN

Mus musculus [5] = species on record: Mus musculus; experiment: Binding affinity to amyloid beta plaques in transgenic C57BL6 mouse cortex expressing APP Swedish mutant/PSEN1 at 370 KBq/100 ul after 1 hr by autoradiographic analysis; conditions: tested as the 18F-labelled form; procedure, shortened: as §1
Mus musculus [6] = species on record: Mus musculus; experiment: Binding affinity to amyloid beta plaques in transgenic C57BL6 mouse cortex expressing APP Swedish mutant/PSEN1 at 370 KBq/100 ul after 1 hr by thioflavinS-staining method; conditions: tested as the 18F-labelled form; procedure, shortened: as §1

Activity (Mus musculus [1]): Active | Activity (Mus musculus [2]): Active | Ki [3]: 9.3 nM | Activity [4]: Active | Activity (Mus musculus [5]): Active | Activity (Mus musculus [6]): Active
Compound: CNc1ccc(-c2nc3ccc(OCCOCCOCCF)cc3s2)cn1
